Data reported in ChEMBL document CHEMBL4616650, “Spongian Diterpenoids Derived from the Antarctic Sponge Dendrilla antarctica Are Potent Inhibitors of the Leishmania Parasite” (J Nat Prod, 2020).

Legend:
Leishmania donovani = assay: Antileishmanial activity against Leishmania donovani MHOM/SD/75/1246/130 amastigotes infected in mouse J774A.1 cells incubated for 72 hrs by DRAQ5 fluorescent probe based assay; assay type: functional, organism-based; conditions: MHOM/SD/75/1246/130, J774.A1, 72 h
In short: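 Axenic amastigotes grown at 37 °C in RPMI 1640 pH 5.5 with HEPES, MES, hemin, xanthine, Tween-80, tryptone-peptone, 20% heat-inactivated FBS. 2000 J774A.1 macrophages per well infected at 10:1 parasites:cells, 24 h, 37 °C, 5% CO2; extracellular parasites washed off. Compounds from 10 μg/mL top, 1:2 serial dilutions, 72 h. Fixed 2% paraformaldehyde, DraQ5 5 μM nuclear stain; high-content imaging counts amastigotes per 500 macrophages; IC50 derived.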

J774.A1 = assay: Cytotoxicity against mouse J774A.1 cells incubated for 72 hrs by CellTiter 96 AQueous One solution cell proliferation assay; assay type: cell-based; conditions: J774.A1, 72 h
In short: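 J774A.1 macrophages in RPMI 1640 with 10% heat-inactivated FBS, pH 7.2. Seeded at 50 000 cells per well with six 2-fold dilutions, final 50 to 1.6 μg/mL, 72 h at 37 °C, 5% CO2. MTS reagent added for a further 4 h; absorbance read at 490 nm.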

[1] = Selectivity index, ratio of cytotoxicity against mouse J774A.1 cells to antileishmanial activity against Leishmania donovani MHOM/SD/75/1246/130 amastigotes infected in mouse J774A.1 cells; assay type: toxicity, cell-based; conditions: read-out: Ratio IC50

CC(=O)O[C@@H]1O[C@H]2OC(=O)[C@H](C)C3=C([C@@]4(C)CCCC(C)(C)C4)CC[C@@H]1[C@H]32
IC50 (Leishmania donovani): 3.5 µM
IC50 (J774.A1): > 133 µM
selectivity ratio [1]: > 38

COC(=O)[C@H](C)c1c([C@@]2(C)CCCC(C)(C)C2)ccc2c1C(=O)OC2
IC50 (Leishmania donovani): 9.7 µM
IC50 (J774.A1): 76.8 µM

CO[C@H]1OC(=O)[C@H](C)c2c([C@@]3(C)CCCC(C)(C)C3)ccc(C=O)c21
IC50 (Leishmania donovani): > 29 µM
IC50 (J774.A1): 54.6 µM

CO[C@@H]1O[C@H](OC)c2c1ccc([C@@]1(C)CCCC(C)(C)C1)c2[C@@H](C)C(=O)O
IC50 (Leishmania donovani): 6.5 µM
IC50 (J774.A1): > 133 µM

CO[C@H]1O[C@@H](OC(C)=O)c2ccc([C@@]3(C)CCCC(C)(C)C3)c([C@@H](C)C(=O)O)c21
IC50 (Leishmania donovani): 12 µM
IC50 (J774.A1): 62.9 µM

CC(=O)O[C@@H]1O[C@H]2OCC3=C(C)[C@@H]([C@@]4(C)CCCC(C)(C)C4)CC[C@@H]1[C@H]32
IC50 (Leishmania donovani): 11.2 µM
IC50 (J774.A1): 73.4 µM

C[C@H]1C(=O)O[C@@H](O)c2c(C=O)ccc([C@@]3(C)CCCC(C)(C)C3)c21
IC50 (Leishmania donovani): 1.9 µM
IC50 (J774.A1): > 150 µM
selectivity ratio [1]: > 100

CO[C@H]1OC(=O)c2ccc([C@@]3(C)CCCC(C)(C)C3)c([C@@H](C)C(=O)O)c21
IC50 (Leishmania donovani): 26.7 µM
IC50 (J774.A1): 42.4 µM

CO[C@H]1O[C@H](OC)c2c1ccc([C@@]1(C)CCCC(C)(C)C1)c2[C@@H](C)C(=O)O
IC50 (Leishmania donovani): 1.4 µM
IC50 (J774.A1): > 133 µM
selectivity ratio [1]: > 95

CC(=O)O[C@@H]1O[C@H]2OC(=O)[C@H](C)C3C([C@@]4(C)CCCC(C)(C)C4)=CC=C1C32 (stereo partly specified)
IC50 (Leishmania donovani): 3.1 µM
IC50 (J774.A1): 12.3 µM
selectivity ratio [1]: 4

CO[C@@H]1O[C@@H](OC)c2c1ccc([C@@]1(C)CCCC(C)(C)C1)c2[C@@H](C)C(=O)O [MEMBRANOLIDE C]
IC50 (Leishmania donovani): 0.8 µM
IC50 (J774.A1): > 133 µM
selectivity ratio [1]: > 166

CO[C@H]1O[C@@H](OC)c2c1ccc([C@@]1(C)CCCC(C)(C)C1)c2[C@@H](C)C(=O)O [MEMBRANOLIDE D]
IC50 (Leishmania donovani): 6.6 µM
IC50 (J774.A1): 95 µM

CCCCCCCCCCCCCCCCOP(=O)([O-])OCC[N+](C)(C)C [MILTEFOSINE]
IC50 (Leishmania donovani): 2.9 µM
IC50 (J774.A1): > 120 µM
